# The source made the active and inactive calls. The calls are words filed in the database; no cut-off is given here.
# Key:
# [1] = Cytotoxicity against african green monkey BSC cells at 60 ug/mL after 24 hrs; assay type: cell-based; conditions: chlorocebus aethiops
# How it was run: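 Sample on 6-mm filter paper disks placed directly on BSC-1 monkey kidney cells, incubated 24 h, examined by inverted microscope. Cytotoxic zone scored as +, ++, +++ or whole well.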
# [2] = test system: Amorphotheca resinae; test: Antifungal activity against Cladosporium resinae 10100 at 60 ug/disk by disk diffusion assay; assay type: functional; conditions: for zone of inhibition at 60 µg/disc: read-out: IZ
# How it was run: (§1)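 Sample solution dried onto 6-mm filter paper disks at the stated loading. Disks placed on agar plates seeded with the test organism, then incubated. Read-out is the width of the inhibition zone around the disk, in mm.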
# [3] = test system: Trichophyton mentagrophytes; test: Antifungal activity against Trichophyton mentagrophytes 10100 at 300 ug/disk by disk diffusion assay; assay type: functional; conditions: for zone of inhibition at 300 µg/disc: read-out: IZ; how it was run: as §1
# [4] = test system: Amorphotheca resinae; test: Antifungal activity against Cladosporium resinae 10100 at 300 ug/disk by disk diffusion assay; assay type: functional, organism-based; how it was run: as §1
# [5] = test system: Trichophyton mentagrophytes; test: Antifungal activity against Trichophyton mentagrophytes 10100 at 60 ug/disk by disk diffusion assay; assay type: functional; conditions: for zone of inhibition at 60 µg/disc: read-out: IZ; how it was run: as §1
# [6] = test system: Candida albicans; test: Antifungal activity against Candida albicans 10261 at 60 ug/disk by disk diffusion assay; assay type: functional; conditions: for zone of inhibition at 60 µg/disc: read-out: IZ; how it was run: as §1
# [7] = test system: Candida albicans; test: Antifungal activity against Candida albicans 10261 at 300 ug/disk by disk diffusion assay; assay type: functional; conditions: for zone of inhibition at 300 µg/disc: read-out: IZ; how it was run: as §1
# [8] = test system: Escherichia coli; test: Antibacterial activity against Escherichia coli at 60 ug/disk by disk diffusion assay; assay type: functional, organism-based; how it was run: as §1
# [9] = test system: Bacillus subtilis; test: Antibacterial activity against Bacillus subtilis at 300 ug/disk by disk diffusion assay; assay type: functional; conditions: for zone of inhibition at 300 µg/disc: read-out: IZ; how it was run: as §1
# [10] = test system: Bacillus subtilis; test: Antibacterial activity against Bacillus subtilis at 60 ug/disk by disk diffusion assay; assay type: functional; conditions: for zone of inhibition at 60 µg/disc: read-out: IZ; how it was run: as §1
# [11] = test system: Trichophyton mentagrophytes; test: Antifungal activity against Trichophyton mentagrophytes 10100 at 100 units/disk by disk diffusion assay; assay type: functional, organism-based
# How it was run: (§2)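 Sample solution dried onto 6-mm filter-paper disks, which are laid on seeded agar Petri dishes and incubated.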
# [12] = test system: Amorphotheca resinae; test: Antifungal activity against Cladosporium resinae 10100 at 100 units/disk by disk diffusion assay; assay type: functional, organism-based; how it was run: as §2
# [13] = test system: Trichophyton mentagrophytes; test: Antifungal activity against Trichophyton mentagrophytes 10100 by tube assay method; assay type: functional
# How it was run: (§3)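 MIC by standard tube dilution assay. Minimum fungicidal concentration is also reported in µg/ml.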
# [14] = test system: Candida albicans; test: Antifungal activity against Candida albicans 10261 by tube assay method; assay type: functional; how it was run: as §3
# [15] = test system: Bacillus subtilis; test: Antibacterial activity against Bacillus subtilis at 2.4 ug/disk by disk diffusion assay; assay type: functional, organism-based; how it was run: as §1
# [16] = test system: Candida albicans; test: Antifungal activity against Candida albicans 10261 at 12 ug/disk by disk diffusion assay; assay type: functional; conditions: for zone of inhibition at 12 µg/disc: read-out: IZ; how it was run: as §1
# [17] = test system: P388; test: Cytotoxicity against mouse P388 cells after 72 hrs by MTT assay; assay type: functional, cell-based; conditions: P388, 72 h
# How it was run: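 P-388 murine leukemia cells incubated 72 h with a 2-fold dilution series of sample. Growth read by MTT tetrazolium staining absorbance. IC50 (µg/ml) is the concentration reducing growth to 50% of a solvent control.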
# [18] = test system: Trichophyton mentagrophytes; test: Antifungal activity against Trichophyton mentagrophytes 10100 at 12 ug/disk by disk diffusion assay; assay type: functional; conditions: read-out: IZ; how it was run: as §1
# [19] = test system: Trichophyton mentagrophytes; test: Antifungal activity against Trichophyton mentagrophytes 10100 at 2.4 ug/disk by disk diffusion assay; assay type: functional; conditions: for zone of inhibition at 2.4 µg/disc: read-out: IZ; how it was run: as §1
# [20] = test system: Candida albicans; test: Antifungal activity against Candida albicans 10261 at 2.4 ug/disk by disk diffusion assay; assay type: functional, organism-based; how it was run: as §1
# [21] = test system: Bacillus subtilis; test: Antibacterial activity against Bacillus subtilis at 12 ug/disk by disk diffusion assay; assay type: functional; conditions: read-out: IZ; how it was run: as §1
# [22] = test system: Bacillus subtilis; test: Antibacterial activity against Bacillus subtilis at 30 ug/disk by disk diffusion assay; assay type: functional; conditions: read-out: IZ; how it was run: as §1
# [23] = test system: Escherichia coli; test: Antibacterial activity against Escherichia coli at 10 ug/disk by disk diffusion assay; assay type: functional, organism-based; how it was run: as §2
# [24] = test system: Pseudomonas aeruginosa; test: […] aeruginosa at 60 ug/disk by disk diffusion assay; assay type: functional, organism-based; how it was run: as §1
# [25] = test system: Gloeophyllum trabeum; test: Antifungal activity against Gloeophyllum trabeum; assay type: functional, organism-based
# [26] = test system: Poliovirus 1; test: Antiviral activity against Poliovirus type 1 infected in african green monkey BSC cells assessed as inhibition of virus-induced cytopathic effect; assay type: functional, organism-based
# How it was run: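 Sample is dried onto 6-mm filter-paper disks and placed directly on BSC-1 (African green monkey kidney) cell monolayers. Cells are infected with Polio Type I (Pfizer vaccine strain) and incubated 24 h. Wells are examined by inverted microscope for a zone of viral and/or cytotoxic inhibition around the disk. Cytotoxicity is scored as zone size (+, ++, +++, whole well).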
# [27] = test system: Postia placenta; test: Antifungal activity against Poria placenta; assay type: functional, organism-based; conditions: Rhodonia placenta
# [28] = test system: Human alphaherpesvirus 1; test: Antiviral activity against Herpes simplex virus type 1 ATCC VR 733 infected in african green monkey BSC cells assessed as inhibition of virus-induced cytopathic effect; assay type: functional, organism-based
# How it was run: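 Sample dried onto 6-mm filter paper disks placed directly on BSC-1 (African green monkey kidney) cell monolayers, which were infected with HSV type 1 (ATCC VR 733). After 24 h incubation, examined by inverted microscope. Zone of viral and/or cytotoxic inhibition around the disk recorded.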
Compound,Activity [1],Activity [2],Activity [3],Activity [4],Activity [5],Activity [6],Activity [7],Activity [8],Activity [9],Activity [10],MFC [13] [µg/mL],MIC [13] [µg/mL],MFC [14] [µg/mL],MIC [14] [µg/mL],zone of inhibition at 60 µg/disc [5] [mm],IC50 [17] [µg/mL],further results
COc1cccc(/C=C/c2ccc(O[Si](C)(C)C(C)(C)C)cc2)c1,Not Active,inactive,inactive,inactive,inactive,inactive,inactive,inactive,inactive,inactive,–,–,–,–,–,–,–
NYSTATIN,–,–,–,–,–,–,–,–,–,–,62.5,62.5,31.2,31.2,–,–,inhibition zone (IZ) [11]: 8 mm; inhibition zone (IZ) [12]: 10 mm
COc1cccc(/C=C/c2ccc(O)cc2)c1 [(E)-5-METHOXY-4'-STILBENOL],–,–,–,–,–,–,–,inactive,–,–,31.2,31.2,125,31.2,6,9.9,zone of inhibition at 60 µg/disc [2]: 2 mm; Activity [15]: inactive; Activity [16]: inactive; zone of inhibition at 300 µg/disc [3]: 10 mm; zone of inhibition at 60 µg/disc [6]: 2 mm; zone of inhibition at 300 µg/disc [7]: 7 mm; zone of inhibition at 300 µg/disc [9]: 6 mm; zone of inhibition at 12 µg/disc [18]: 8 mm; zone of inhibition at 2.4 µg/disc [19]: 2 mm; Activity [20]: inactive; zone of inhibition at 12 µg/disc [21]: 2 mm; zone of inhibition at 60 µg/disc [10]: 4 mm
O=C(N[C@H](CO)[C@H](O)c1ccc([N+](=O)[O-])cc1)C(Cl)Cl [CHLORAMPHENICOL],–,–,–,–,–,–,–,–,–,–,–,–,–,–,–,–,zone of inhibition at 30 µg/disc [22]: 12 mm
COc1cccc(/C=C\c2ccc(O)cc2)c1,–,–,–,–,–,–,–,–,–,–,15.6,12.6,62.5,31.2,10,16.3,zone of inhibition at 60 µg/disc [2]: 3 mm; Activity [15]: inactive; zone of inhibition at 12 µg/disc [16]: 2 mm; zone of inhibition at 300 µg/disc [3]: 10 mm; zone of inhibition at 60 µg/disc [6]: 7 mm; zone of inhibition at 300 µg/disc [7]: 7 mm; zone of inhibition at 300 µg/disc [9]: 9 mm; zone of inhibition at 12 µg/disc [18]: 7 mm; zone of inhibition at 2.4 µg/disc [19]: 5 mm; Activity [20]: inactive; zone of inhibition at 12 µg/disc [21]: 4 mm; zone of inhibition at 60 µg/disc [10]: 9 mm
CO[C@@]12[C@H](COC(N)=O)C3=C(C(=O)C(C)=C(N)C3=O)N1C[C@@H]1N[C@@H]12 [MITOMYCIN],–,–,–,–,–,–,–,–,–,–,–,–,–,–,–,0.02,–
COc1cccc(CCc2ccc(O[Si](C)(C)C(C)(C)C)cc2)c1,Not Active,inactive,inactive,inactive,inactive,inactive,inactive,inactive,inactive,inactive,> 1000,> 1000,> 1000,> 1000,–,> 25,–
COc1cccc(/C=C\c2ccc(O[Si](C)(C)C(C)(C)C)cc2)c1,Not Active,inactive,inactive,inactive,inactive,inactive,inactive,inactive,inactive,inactive,–,–,–,–,–,–,–
Cc1cccc(O)c1 [METACRESOL],Not Active,inactive,inactive,–,–,inactive,inactive,inactive,inactive,inactive,–,–,–,–,2,–,–
COc1ccc(CCc2cccc(OC)c2)cc1,Not Active,inactive,inactive,–,inactive,inactive,inactive,inactive,inactive,inactive,–,–,–,–,–,–,–
GENTAMICIN,–,–,–,–,–,–,–,–,–,–,–,–,–,–,–,–,inhibition zone (IZ) [23]: 8 mm
COc1cccc(CCc2ccc(O)cc2)c1,–,–,–,–,–,–,–,inactive,–,–,62.5,62.5,125,125,7,> 25,Activity [24]: inactive; zone of inhibition at 60 µg/disc [2]: 2 mm; Activity [15]: inactive; zone of inhibition at 12 µg/disc [16]: 2 mm; zone of inhibition at 300 µg/disc [3]: 7 mm; IC50 [25]: 87 µg/mL; zone of inhibition at 60 µg/disc [6]: 10 mm; zone of inhibition at 300 µg/disc [7]: 10 mm; Activity [26]: inactive; zone of inhibition at 300 µg/disc [9]: 5 mm; zone of inhibition at 12 µg/disc [18]: 7 mm; Activity [19]: inactive; Activity [20]: inactive; zone of inhibition at 12 µg/disc [21]: 3 mm; IC50 [27]: 11 µg/mL; zone of inhibition at 60 µg/disc [10]: 5 mm; Activity [28]: inactive
C(=C\c1ccccc1)/c1ccccc1,–,inactive,inactive,inactive,inactive,inactive,inactive,inactive,inactive,inactive,–,–,–,–,–,–,–
